A selection: hits, their analogues and other compounds. The true share with any hit is near 6.8%.
AI-2 QS mod: modulators of Vibrio harveyi AI-2 quorum sensing system | AID 2094 | Vibrio harveyi JMH597 AI-2 luminescence/OD600 ratio, 9 h; stronger effect = lower value; strain lacks LuxN and CqsS sensors; 0 = neutral-control median | hit rate 0.4% among 300,000 | activity change, % at 7.5 µM; in the data active means activity change below about -75%, passing the limit was not always enough;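 further: luminescence divided by OD600 gain over 9 h not by final OD600 alone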
PHOSPHO1 inh: blocks human PHOSPHO1 phosphatase activity; Q8TCT1; recombinant PHOSPHO1, absorbance phosphatase assay; inhibition, % at 13.3 µM; hit rate 1.1% among 290,000; AID 1565; in the data active means inhibition above about 60%
Target sequence (Q8TCT1 whole entry, looked up): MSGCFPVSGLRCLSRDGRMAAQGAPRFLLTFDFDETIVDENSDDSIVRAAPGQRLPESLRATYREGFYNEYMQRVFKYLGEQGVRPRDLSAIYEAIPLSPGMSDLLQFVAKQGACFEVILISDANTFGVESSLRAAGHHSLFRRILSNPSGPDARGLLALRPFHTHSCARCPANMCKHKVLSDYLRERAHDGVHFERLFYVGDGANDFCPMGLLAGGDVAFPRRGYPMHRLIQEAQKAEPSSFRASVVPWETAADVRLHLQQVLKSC
ALR H2O2 inh: inhibitors of human sulfhydryl oxidase ALR; P55789; purified ALR, DTT oxidation, H2O2 HRP-luminol luminescence; inhibition, % (no concentration beside the values); hit rate 3.8% among 290,000; AID 485317;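 active means mean replicate inhibition above about 79%, with every replicate also reaching it, limit read from the data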
Target sequence (P55789 whole entry, looked up): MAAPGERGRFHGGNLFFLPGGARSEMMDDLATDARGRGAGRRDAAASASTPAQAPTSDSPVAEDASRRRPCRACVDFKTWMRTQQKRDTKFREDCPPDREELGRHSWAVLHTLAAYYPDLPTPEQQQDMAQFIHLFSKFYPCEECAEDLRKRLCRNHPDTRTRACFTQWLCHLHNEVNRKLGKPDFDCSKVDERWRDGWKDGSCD
HSF1 inh: HSF1 inhibition; NIH3T3-HGL HSE-luciferase, MG132-induced, luminescence 8 h; stronger effect = lower value; activity change, negative = inhibition, % at 7.5 µM (by protocol); hit rate 0.77% among 300,000;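 active means more than half of replicate wells show activity change below -50%, luminescence cut by over half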;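 further: luciferase reports HSF-1 transcriptional activity via heat shock element; 0% = median of DMSO wells and -100% = zero luminescence signal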
HSF-1 act: increases HSF-1 driven luciferase reporter signal; NIH3T3-HGL HSF-1 luciferase reporter, MG132, 8 h; 100% = twice DMSO control signal; activation, % at 9 µM; hit rate 1.7% among 300,000;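 active means mean replicate activation of at least 50% with a set share of replicates each reaching 50%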;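 further: 0% = median of the neutral control wells and 100% = twice that signal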
core dimer inh: blocks dimerization of HCV core protein; AID 1899; TR-FRET GST/Flag-core106 dimerization, 1536-well; hit rate 0.33% among 300,000; inhibition, % at 5 µM;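 active means inhibition above the mean of all tested compounds plus 3 SD, set per screening campaign, cut at about 45% in these data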
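test system = GST/Flag-tagged HCV core106 proteins | probe or stimulus = Eu donor and XL665 acceptor anti-tag antibodies | times = compound-protein-antibody incubation 4 h at 22.5 °C | signal = TR-FRET, excitation 340 nm, emission 617 and 671 nm | measure = percent inhibition of core106 dimerization signal | controls = wells lacking GST-core106 and wells with excess unlabelled core106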
* = called active by the depositor; ? = inconclusive; . = no result shown.

SMILES	AI-2 QS mod	PHOSPHO1 inh	ALR H2O2 inh	HSF1 inh	HSF-1 act	core dimer inh
Cc1nn(C)c(Sc2ccccc2N)c1[N+](=O)[O-]	18	-46	98*	-2	-2	-7
COC(=O)Nc1nc2c(s1)CCCC2	41	-8	-3	-5	18	3
CCc1cc2c(SC(C)C(=O)NC3CCCC3)ncnc2s1 (stereo unspecified)	.	.	-2	.	.	.
CCOC(=O)c1c(NC(=O)CSC(=S)N(C)C)sc(C)c1C	6	10	-4	48	85*	12
O=C(CSc1nnc(CNC(=O)c2ccc(F)cc2)o1)NCC1CCCO1 (stereo unspecified)	25	-43	-15	-3	-1	-4
CCOC(=O)Nc1ccc2c(c1)N(C(=O)N1CCN(C)CC1)c1ccccc1S2	5	21	98*	2	18	-8
CCN(CC)c1cccc(OC2=NS(=O)(=O)c3ccccc32)c1	0	7	99*	-9	-1	-7
CC(=O)Oc1ccc(C23CC4CC(CC(C4)C2)C3)cc1C(=O)O	44	42	5	-3	-7	7
CCNC(=O)NC(=O)CSc1ccc2ccccc2c1	9	17	98*	17	?	0
CC(C)[C@H](NC(=O)c1ccccc1)C(=O)OCC(=O)c1c(N)n(C)c(=O)n(C)c1=O	.	.	-1	.	.	.
Cc1cc(C)n(CCc2nc(-c3ccc(C)o3)cs2)n1	11	52	95*	5	18	39
CC(=N\Nc1ccc(Cl)cc1)/C(=N/O)C(=O)Nc1ccccc1	-9	11	99*	7	3	-8
Cc1ccc(Cl)cc1Nc1nc(-c2sc(NC(=O)c3cccc(Cl)c3)nc2C)cs1	-1	-32	39	0	21	-20
COc1ccc(OC)c2sc(NC(=O)C3=COCCO3)nc12	25	20	-36	5	7	-18
OCC[C@@H]1C[C@@H](O)[C@H](O)[C@@]2(CCCc3ccccc3O2)O1	8	15	14	2	9	-14
CCOc1ccc(/C=N/NC(=S)NC2CC3C=CC2C3)cc1 (stereo unspecified)	26	30	0	35	53*	1
COc1ccccc1CNC(=O)CSc1ccc(Br)cc1	9	0	.	9	0	-1
Cc1nccn1CCc1n[nH]c(=S)n1Cc1ccccc1	14	26	46	-6	5	-5
COc1cc(/C=C2\SC(=S)N(CC(=O)O)C2=O)ccc1OS(=O)(=O)c1ccc(C)cc1	.	.	89*	-2	-1	13
CCCCc1c(O)nc(SCC(=O)N2CCOCC2)n(-c2ccc(OC)cc2)c1=O	65	28	9	50	?	2
O=C(NCCNc1ccc(Cl)cc1[N+](=O)[O-])c1ccccc1F	19	-11	-3	37	51*	1
O=C(Nc1ccon1)Nc1cc(Cl)ccc1Cl	2	24	4	1	2	2
CN(C)/C=N/c1sc2c(c1C#N)CCCC2	16	-2	100*	4	13	8
O=C(Cc1ccc(Br)cc1)N/N=C/c1cccnc1	1	23	-2	-12	-1	-17
O=C(N/N=C/c1cccnc1)c1ccc2c(c1)OCO2	18	24	-1	-59*	-67	-3
SMILES	AI-2 QS mod	PHOSPHO1 inh	ALR H2O2 inh	HSF1 inh	HSF-1 act	core dimer inh
O=C(NCCc1ccc(Cl)cc1)C1CCCN(S(=O)(=O)c2cnc[nH]2)C1 (stereo unspecified)	29	3	12	3	8	0
O=C(CN1CCN(c2cccc(Cl)c2)CC1)NC1CCCc2ccccc21 (stereo unspecified)	33	36	.	2	3	2
COc1ccc(-c2nc(CN3CCC(C(=O)N4CCOCC4)CC3)c(C)o2)cc1OC	19	54	-1	-16	-8	0
COc1ccc2nc(NC(=O)CSc3nc4ccccc4o3)sc2c1	16	-2	47	-40	-44	11
CCC(Sc1nc(C)cc(C)n1)C(=O)NC1=NN=C(c2ccc(C)cc2)CS1 (stereo unspecified)	10	104*	64	-74*	-71	-6
COC(=O)c1ccccc1NC(=S)N(C)C	6	-5	-15	6	9	-2
COc1ccccc1NC(=O)CN1CCSc2ccccc21	17	-10	80*	-5	-11	-3
COc1cc2c(cc1OC)C(NNC(=O)c1ccc(Br)o1)=NC(C)(C)C2	5	-47	21	-16	-11	-4
COc1ccc(/C=C2\OC(=O)c3c(OC)cccc32)cc1OC	11	34	-13	39	76*	2
COc1cc([C@@H]2c3cc4c(cc3[C@H](O)[C@H]3COC(=O)[C@H]23)OCO4)cc(OC)c1OC	22	28	.	-69*	-74	-1
CC(C)C(NC(=O)c1ccc2c(c1)OCO2)C(=O)N/N=C/c1cccs1 (stereo unspecified)	3	-21	0	-20	-38	2
Cc1ccccc1C(=O)N1CCN(c2ccc(NC(=O)c3ccc([N+](=O)[O-])o3)cc2)CC1	.	27	-212	61	86*	-8
O=[N+]([O-])c1ccc(O)c(NC(=S)Nc2ccccc2)c1	18	57	98*	17	22	1
CCOC(=O)c1c(N)sc2c1CCSC2	33	65*	.	-1	8	55*
COc1ccccc1N1CCN(C(=O)CCC(=O)N2CCN(c3ccc(F)cc3)CC2)CC1	1	19	75	-4	5	1
O=C(c1ccc2c(=O)n3c(nc2c1)CCCCC3)N1CCN(C(c2ccccc2)c2ccccc2)CC1	19	16	-3	23	62*	18
O=C(Nc1cccc(-c2ccc(N3CCCCC3)nn2)c1)c1ccc(Br)o1	38	.	.	3	-4	10
Cn1c(=O)c2c(ncn2CC(O)CNc2ccc(Br)cc2)n(C)c1=O (stereo unspecified)	0	-40	62	7	-9	-4
Cc1ccc(Nc2ncccc2C(N)=O)cc1[N+](=O)[O-]	23	-8	0	22	43	3
Cc1ccc(S(=O)(=O)Nc2nc(C)c(NC(=O)OCCCl)s2)cc1	42	8	98*	24	5	-5
O=c1cc(O)n(-c2ccc(Cl)cc2)c(=S)[nH]1	34	82*	57	-1	7	5
Cc1ccccc1Nc1c(-c2ccncc2)nc2ccc(Cl)cn12	1	28	.	-32	-32	2
O=C(NCc1ccco1)c1cc(-c2cccs2)nc2ccccc12	12	-18	0	5	8	-6
Cc1ccc(SCC(=O)NC2CCS(=O)(=O)C2)cc1C (stereo unspecified)	.	.	99*	.	.	.
Brc1ccccc1C1=Nn2c(nnc2-c2ccccc2)SC1	5	83*	-1	-3	-22	-2

Source: PubChem BioAssay
